# Hck-Nef inh – blocks Nef-activated human Hck kinase. 0.68% of 220,000 active. inhibition, % at 20 µM. AID 463187. P08631. Recombinant Hck-YEEI plus Nef, Z-Lyte FRET kinase assay;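 active = Hck-Nef kinase inhibition above about 50%, limit read from the data; inactive = inhibition below that limit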;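 also: 0% = DMSO with Hck plus Nef and 100% = Hck alone without Nef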
# Target sequence (P08631 whole entry, looked up): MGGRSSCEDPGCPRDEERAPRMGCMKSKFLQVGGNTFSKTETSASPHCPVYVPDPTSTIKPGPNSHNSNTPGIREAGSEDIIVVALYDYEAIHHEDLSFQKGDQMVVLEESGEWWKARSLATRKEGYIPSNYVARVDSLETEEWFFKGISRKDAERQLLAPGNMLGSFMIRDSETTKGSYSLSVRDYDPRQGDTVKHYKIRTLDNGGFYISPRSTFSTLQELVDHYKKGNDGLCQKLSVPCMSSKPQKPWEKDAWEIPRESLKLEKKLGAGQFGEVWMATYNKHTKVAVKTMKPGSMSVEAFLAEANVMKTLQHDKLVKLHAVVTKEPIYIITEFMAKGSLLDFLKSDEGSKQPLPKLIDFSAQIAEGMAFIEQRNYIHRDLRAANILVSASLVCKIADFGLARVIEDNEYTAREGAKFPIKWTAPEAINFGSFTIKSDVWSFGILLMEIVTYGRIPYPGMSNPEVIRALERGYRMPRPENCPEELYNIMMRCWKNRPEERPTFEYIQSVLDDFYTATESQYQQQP
# RAM network inh – inhibitors of the yeast RAM network | inhibition, % at 50 µM | AID 868 | S. cerevisiae dse1pr::URA3 reporter, 5-FOA growth OD615, 2 d; analog-sensitive cbk1-as2 kinase mutant strain | 1.8% of 190,000 active;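 active = inhibition above a set limit, 3 SD over mean compound inhibition, cut at about 8.4% in these data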;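 also: 0% = DMSO-only wells with no growth and 100% = 10 µM 1-NA-PP1 full growth; inhibition rescues growth on 5-FOA so higher OD means more RAM inhibition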
# WT yeast gro inh – growth inhibition of WT yeast, mitochondrial fusion screen. inhibition, % at 10 µM. AID 1362. mitochondrial fusion phenotypic screen, WT strain. 2.1% of 190,000 active; in the data active = inhibition above about 58%; tested in S. cerevisiae
# p47phox inh – p47phox (human) inhibition; P14598; p47phox/p22phox peptide binding, fluorescence polarization, 2 h; inhibition, % at 24.7 µM; 0.53% of 220,000 active; AID 1274;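 active = inhibition above about 30%, limit read from the data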;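 also: 0% = p47phox with labelled peptide and 100% = labelled peptide alone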
# Biofilm kill mix – mixtures killing C. albicans biofilm | C. albicans biofilm persisters + clotrimazole, fluorescence viability; primary screen in compound mixtures of four per well | inhibition, % at 7.6 µM | 0.02% of 120,000 active | AID 1242;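 active = inhibition above 30.3% in the primary screen of four-compound pools, then above 30% when the compound was retested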;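 also: compounds exposed to preformed 24 h biofilms for 48 h; 0% = untreated biofilm control and 100% = clotrimazole plus chlorhexidine kill blank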
#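 Test system: C. albicans biofilms. Buffer or medium: RPMI/MOPS medium, pH 7.0. Timing: 48 h compound exposure at 37 °C. Technique: Alamar Blue fluorescence. Evaluation: percent inhibition of biofilm viability.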
# Arbovirus inh – blocks arbovirus infection. arbovirus infection cell-based antiviral screen. inhibition, % at 10 µM. 0.37% of 200,000 active. AID 1251; in the data active = inhibition above about 30%
# Hck Nef conf – confirmation of Hck-Nef kinase inhibitors; shares compounds with Hck-Nef inh; Recombinant Hck-YEEI:Nef, Z-Lyte FRET kinase assay; calls only at 10 µM; 28% of 1,300 active; AID 463188;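 active = average inhibition of at least 50%, with Z-scores no higher than 3 in both the phospho-tyrosine peptide and fluorescence counterscreens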
# * hit, by the source's call; i = inactive; nt = not tested or not shown; + = active, no number. A selection: hits, their analogues and other compounds. The true share with any hit is near 4.6%.
SMILES,Hck-Nef inh,RAM network inh,WT yeast gro inh,p47phox inh,Biofilm kill mix,Arbovirus inh,Hck Nef conf
COc1ccc(NC(=O)COC(=O)c2c3c(nc4ccccc24)CCCC3)cc1Cl,4,1,63*,-18,nt,3,nt
Cc1ccc(-c2nc3sc(C#N)c(N)n3c(=O)c2C#N)cc1,21,3,1,-2,-5,-4,nt
N#Cc1ccc(NC(=O)Nc2ccc(Cl)cc2)cc1,1,2,63*,-22,nt,-16,nt
CC(C)(C)C1CCC(=NNC(=O)c2ccccc2-n2cccc2)CC1 (centres undefined),0,2,-6,-12,12,-4,nt
O=C1c2cccc3c(O)ccc(c23)C(=O)N1Cc1ccccc1,-4,5,17,37*,nt,8,nt
CC(C)Nc1ccc(Nc2ccnc3cc4ccccc4cc23)cc1,69*,nt,nt,12,15,nt,+
O=C(Oc1ccc(Nc2ncnc3ccccc23)cc1)c1cccnc1,85*,2,-9,1,0,-17,+
COc1ccc(-c2nnn(CC(=O)NCCc3ccc(OC)c(OC)c3)n2)cc1,97*,4,-5,-2,16,-1,i
O=C(Nc1ccc(Oc2cccc3ccccc23)cc1)c1ccco1,-4,9.2*,79*,-36,nt,-36,nt
Cn1cccc1Cc1nnc(SCC(=O)NCCc2ccccc2)n1C,2,0,-6,nt,13,6,nt
COc1ccc(C(=O)/C=C/C(=O)N(Cc2ccccc2OC)C(C(=O)NC2CCCCC2)c2ccncc2)c(O)c1 (centres undefined),3,0,15,-8,10,-9,nt
FC(F)Oc1ccc(NC(=S)NCc2cccnc2)cc1,-9,1,-6,2,13,7,nt
Cc1ccc(NC(=O)Cn2c(O)c(N=NC(=O)c3cc([N+](=O)[O-])ccc3O)c3ccccc32)cc1,68*,nt,nt,-19,24,nt,+
Cc1ccc(/C=N/Nc2ncnc3nc[nH]c23)cc1,93*,nt,nt,-1,25,nt,+
Cc1c(Cc2ccccc2)c(=O)oc2c(O)c(O)ccc12,-24,1,15,28,8,-2,nt
CCOc1ccc(N=c2oc3cc(O)ccc3cc2C(=O)NCC2CCCO2)cc1 (centres undefined),35,4,-22,-15,nt,-10,nt
O=C(NCc1ccc(Cl)cc1)C(=O)NCC(c1cccnc1)N1CCN(c2ccc(F)cc2)CC1 (centres undefined),14,-1,27,-10,25,7,nt
O=Cc1cc(N=Nc2ccccc2Cl)ccc1O,57*,2,8,-8,12,-17,+
O=C(Nc1ccccc1)c1ccc(-c2ccccc2Cl)o1,1,7,28,-12,15,-1,nt
CN1CCN(C(=O)c2ccc3c(=O)n(Cc4ccco4)c(=S)[nH]c3c2)CC1,2,0,-4,-12,nt,-3,nt
Cc1ccc(S(=O)(=O)Cc2ccc(C(=O)NCc3ccc4c(c3)OCO4)o2)cc1,1,1,6,-17,nt,-2,nt
Cc1ccc(C(=O)CSc2cc(C)nc(SCC(=O)c3ccccc3)n2)cc1,-17,7,2,-12,nt,-12,nt
COc1ccc(OCc2nnc(SCC(=O)NNC(=O)c3ccc(C)cc3)n2C)cc1,3,0,-4,2,15,-2,nt
O=c1c2c(-c3ccc(Cl)cc3)csc2ncn1/N=C/c1cccc([N+](=O)[O-])c1O,89*,1,-5,nt,17,-8,+
Clc1ccc2[nH]c3c(c2c1)CCc1cn[nH]c1-3,60*,1,25,-2,nt,-26,+
O=Cc1cc(N=Nc2cccc(C(=O)O)c2)ccc1O,26,0,-1,-1,-6,24,nt
Cc1cc(-c2csc(NC(=O)c3ccc(=O)[nH]c3)n2)c(C)n1Cc1ccco1,81*,nt,nt,-17,19,nt,i
O=C(NC(=S)Nc1ccccc1N1CCCCC1)c1ccco1,-2,1,73*,-1,13,13,nt
CCOc1cnc(C(=O)NNC(=O)C(Br)C(C)C)o1 (centres undefined),11,3,3,nt,9,2,nt
